Source: PubChem BioAssay
A selection: hits, their analogues and other compounds. The true share with any hit is near 2.3%.
TRPC4 agonist = TRPC4 (mouse) channel activation. AID 2237. 0.49% of 310,000 active. HEK293 TRPC4beta/mu-opioid, Fluo4 calcium fluorescence; stronger effect = higher value. B-score at 10 µM. Q9QUQ5;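 active = B-score above 5 SD of library B-scores, and initial fluorescence ratio not above library mean plus 5 SD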;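 note: positive B-score marks a calcium rise read as TRPC4 activation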
Target sequence (Q9QUQ5 whole entry, looked up): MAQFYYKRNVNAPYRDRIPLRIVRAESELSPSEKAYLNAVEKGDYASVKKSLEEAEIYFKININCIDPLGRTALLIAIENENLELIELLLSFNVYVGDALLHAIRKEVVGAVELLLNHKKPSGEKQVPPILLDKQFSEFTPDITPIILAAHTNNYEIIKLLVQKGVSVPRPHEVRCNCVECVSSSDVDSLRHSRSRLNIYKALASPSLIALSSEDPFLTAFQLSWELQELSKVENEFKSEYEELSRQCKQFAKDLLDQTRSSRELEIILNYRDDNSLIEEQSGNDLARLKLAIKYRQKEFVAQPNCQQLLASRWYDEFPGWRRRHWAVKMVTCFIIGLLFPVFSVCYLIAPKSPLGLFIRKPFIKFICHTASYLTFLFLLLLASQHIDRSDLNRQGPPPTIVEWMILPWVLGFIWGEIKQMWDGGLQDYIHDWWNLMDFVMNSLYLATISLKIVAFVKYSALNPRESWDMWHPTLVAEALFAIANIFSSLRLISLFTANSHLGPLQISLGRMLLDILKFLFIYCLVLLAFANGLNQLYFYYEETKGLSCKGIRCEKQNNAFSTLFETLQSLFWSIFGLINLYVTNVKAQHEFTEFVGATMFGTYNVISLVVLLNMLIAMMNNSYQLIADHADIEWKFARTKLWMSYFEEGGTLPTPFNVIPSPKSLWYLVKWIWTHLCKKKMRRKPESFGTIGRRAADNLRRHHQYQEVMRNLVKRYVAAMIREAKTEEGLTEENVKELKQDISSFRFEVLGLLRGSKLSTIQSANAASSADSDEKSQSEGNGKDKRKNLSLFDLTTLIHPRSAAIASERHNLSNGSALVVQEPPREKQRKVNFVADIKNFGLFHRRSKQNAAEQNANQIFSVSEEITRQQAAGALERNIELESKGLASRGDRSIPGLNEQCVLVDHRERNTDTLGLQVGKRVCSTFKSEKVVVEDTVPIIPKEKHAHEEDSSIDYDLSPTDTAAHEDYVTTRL
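Material: HEK293 stable line with TRPC4beta plus mu-opioid receptor; technique: Fluo4 calcium-sensitive dye fluorescence, kinetic, 1 Hz baseline; timing: Fluo4 dye loading 45 min at room temperature, 110 s recording; controls: assay buffer as low control, maximal DAMGO as high control; read-out: integrated baseline-normalised fluorescence ratio, converted to per-well B score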
TRPC4 potent = allosterically enhances the mouse TRPC4 cation channel. B-score at 10 µM. 0.42% of 310,000 active. HEK293 TRPC4beta/mu-opioid, DAMGO EC20, Fluo-4 Ca2+ flux; stronger effect = higher value;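 active = B-score of calcium response area above 5 SD of library B-scores, with initial fluorescence ratio within 5 SD of library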
TRPC6 inhibitor = blocks the mouse TRPC6 cation channel | Q61143 | HEK293-TRPC6, membrane potential dye, ACh-evoked depolarization; stronger effect = lower value | B-score at 10 µM | 1.1% of 310,000 active | AID 2553;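 active = B-score under library mean minus 3 SD, initial fluorescence not abnormally high, positive integrated signal ratio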;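 note: B-score derived from integrated fluorescence ratio over the kinetic read; more negative B-score means stronger inhibition of depolarization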
TRPC4 block = inhibitors of mouse TRPC4 channel; Q9QUQ5; HEK293 TRPC4beta/mu-opioid, DAMGO-evoked Fluo4 calcium flux; stronger effect = lower value; B-score at 10 µM; 0.39% of 300,000 active;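 active = B-score over 3 SD under the library average, no early fluorescence shift, positive overall ratio signal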
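Assay system: HEK293 cells with stable TRPC4beta plus mu-opioid receptor expression; Probe or stimulus: DAMGO in two steps, submaximal then maximal; Dosing: single-point compound dosing; Measured by: Fluo4 calcium-dye fluorescence, kinetic read; Read-out basis: B score from integrated Fluo4 fluorescence ratio.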
TRPC6 act = mouse TRPC6 channel activation | HEK293-TRPC6 membrane potential dye fluorescence; stronger effect = higher value | B-score at 10 µM | 0.13% of 310,000 active | Q61143;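 active = B-score of the integrated fluorescence ratio above library mean plus 3 SD, and starting fluorescence ratio within library mean plus 5 SD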;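 note: higher score means more depolarization so channel activation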
TRPC4 sel inh 2 = second selectivity test of TRPC6 inhibitors: effect on mouse TRPC4; shares compounds with TRPC6 inhibitor; HEK293 TRPC4/MOR, membrane potential dye fluorescence; channel activated by saturating DAMGO dose; inhibition, % at 10 µM; 42% of 920 active; AID 2776;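 active = compounds whose fluorescence signal differed from control wells by over 3 SD, either direction, in both duplicate plates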
TRPC4 spec = mouse TRPC4 off-target activity of TRPC6 inhibitors; HEK293 TRPC4/mu-opioid, membrane potential fluorescence; 61% of 920 active; shares compounds with TRPC6 inhibitor; activity change, negative = inhibition, % at 10 µM;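 active = rise or fall in signal beyond 3 SD of buffer-only wells in both replicate plates, either sign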;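 note: integrated kinetic ratio of fluorescence range over baseline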
HEK293 MPD ctr 2-1 = second check of TRPC6 inhibitor effects in parental HEK293 cells | shares compounds with TRPC6 inhibitor | parental HEK293 membrane potential dye fluorescence; maximal acetylcholine challenge after compound addition | signal change vs control, % at 10 µM | 31% of 920 active | AID 2779;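 active = membrane potential signal moving either way by over 3 SD of the maximum-effect control, in both duplicate plates, meaning non-specific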
HEK293 MPD ctr-1 = checks TRPC6 inhibitor effects in parental HEK293 cells. shares compounds with TRPC6 inhibitor. parental HEK293 membrane potential dye fluorescence. membrane potential signal change, % at 10 µM. 60% of 920 active. AID 2780;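 active = membrane potential signal shifting up or down by more than 3 SD of buffer-only wells, on both duplicate plates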
HEK293 MPD ctr-2 = parental HEK293 nonspecific activity of TRPC6 modulators | membrane potential dye fluorescence | shares compounds with TRPC6 inhibitor | AID 488924 | membrane potential signal change, % at 10 µM | 51% of 2,400 active;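 active = membrane potential signal moves up or down beyond 5 SD from buffer-only wells, on both duplicate plates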
HEK293 MPD ctr 2-2 = parental HEK293 nonspecific activity of TRPC6 modulators, second screen; shares compounds with TRPC6 inhibitor; membrane potential dye fluorescence; after compound, maximal acetylcholine stimulation; inhibition, % at 10 µM; 14% of 2,400 active;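 active = membrane potential signal drops by more than 5 SD from the mean control signal, in both duplicate plates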
TRPC4 ctr mod = mouse TRPC4 off-target activity of TRPC6 modulators | 69% of 2,400 active | percent change from control (negative = decrease, positive = increase), % at 10 µM | AID 488927 | HEK293 TRPC4/mu-opioid, membrane potential fluorescence | shares compounds with TRPC6 inhibitor;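 active = membrane potential signal moved up or down beyond 5 SD of buffer control wells, in both duplicate plates, actives on both sides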
TRPC4/MOR inh 2 = second check of whether TRPC6 modulators also affect mouse TRPC4. shares compounds with TRPC6 inhibitor. HEK293 TRPC4/mu-opioid, membrane potential dye fluorescence; stimulated with maximal-effect DAMGO. inhibition, % at 10 µM. 55% of 2,400 active. AID 488928;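 active = drop in membrane potential signal beyond 5 SD of the control wells in both duplicate plates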;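 note: TRPC4 counter screen for TRPC6 hits run under conditions tuned for TRPC6 not TRPC4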
TRPC6 block conf = confirmation of mouse TRPC6 inhibitors. shares compounds with TRPC6 inhibitor. HEK293-TRPC6, membrane potential dye, ACh-evoked depolarization. inhibition, % at 10 µM. 43% of 3,300 active. AID 488960;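 active = fluorescence ratio falls more than 5 SD below the full-stimulation control mean, in both duplicate runs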;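 note: integrated fluorescence ratio of peak minus minimum over baseline after agonist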
TRPC6 act conf = confirmation of mouse TRPC6 activators | shares compounds with TRPC6 inhibitor | HEK293-TRPC6 membrane potential dye fluorescence, FDSS | activation, % at 10 µM | 11% of 2,800 active | AID 488961;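 active = ratio signal rise beyond 5 SD above unstimulated control wells' mean, seen in both duplicate runs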
Each line names hits and unclear results; the compound was inactive in the other large screens (follow-up assays come after a bar, where shown).

O=S(=O)(Cc1ccccc1)Cc1cnc(Cl)s1	none
CCN(CC)c1ccc(NC(=O)c2ccc3c(c2)OCO3)c(C)c1	none
C#CCn1cc(Cl)cc(C(=O)Nc2ccccc2)c1=O	TRPC6 inhibitor -7.1 | TRPC4 sel inh 2 inactive | TRPC4 spec inactive | HEK293 MPD ctr 2-1 inactive | HEK293 MPD ctr-1 inactive | TRPC6 block conf inactive | TRPC6 act conf inactive
COc1ccc(C(CNC(=O)c2cncc(Br)c2)N(C)C)cc1 (centres undefined)	none (no result: TRPC4 block)
CC(C)Cn1c(=O)c(C(=O)Nc2ccncc2)c(O)c2ccccc21	TRPC6 inhibitor -11.7 | TRPC4 sel inh 2 inactive | TRPC4 spec -14.8% | HEK293 MPD ctr 2-1 -83.5% | HEK293 MPD ctr-1 inactive | TRPC6 block conf 83.7% | TRPC6 act conf inactive
Cc1cc(C)n(-c2nc(NCCCN(C)C)c3c4c(sc3n2)CCCC4)n1	TRPC6 inhibitor -7.1 | TRPC4 sel inh 2 66% | TRPC4 spec inactive | HEK293 MPD ctr 2-1 inactive | HEK293 MPD ctr-1 inactive | TRPC6 block conf 57% | TRPC6 act conf inactive
Cc1ccc(-c2csc(=Nc3cccnc3)n2CCCn2ccnc2)cc1C	TRPC6 inhibitor -5.4 | HEK293 MPD ctr-2 106% | HEK293 MPD ctr 2-2 inactive | TRPC4 ctr mod 15% | TRPC4/MOR inh 2 65% | TRPC6 block conf 44%
CC(=O)C(Cc1cccc(F)c1)(Cc1cccc(F)c1)C(C)=O	TRPC6 inhibitor -6 | HEK293 MPD ctr-2 114% | HEK293 MPD ctr 2-2 inactive | TRPC4 ctr mod 34% | TRPC4/MOR inh 2 inactive | TRPC6 block conf inactive
Cc1cc(C)cc(N(C(=O)c2snc(C(N)=O)c2N)C(C(=O)NCC2CCCO2)c2ccc(C)o2)c1 (centres undefined)	TRPC6 inhibitor -5.4 | HEK293 MPD ctr-2 inactive | HEK293 MPD ctr 2-2 inactive | TRPC4 ctr mod 18% | TRPC4/MOR inh 2 40% | TRPC6 block conf inactive
CN(CCOc1ccccc1)CC(O)COCc1ccccc1F (centres undefined)	none
O=C(COc1ccccc1)Nc1ccc(-c2ccc(N3CCOCC3)nn2)cc1	none
CCCN(CCC)c1nc(-c2ccccn2)nc2ccccc12	TRPC6 inhibitor -5.55 | HEK293 MPD ctr-2 inactive | HEK293 MPD ctr 2-2 77.5% | TRPC4 ctr mod inactive | TRPC4/MOR inh 2 67.5% | TRPC6 block conf 76.0% | TRPC6 act conf inactive
Cc1ccc(OCC(O)CNCc2ccccc2)cc1C (centres undefined)	TRPC6 inhibitor -5.1 | HEK293 MPD ctr-2 132% | HEK293 MPD ctr 2-2 inactive | TRPC4 ctr mod 19% | TRPC4/MOR inh 2 46% | TRPC6 block conf inactive
O=C(c1ccccc1)N1CCN(Cc2ccccc2C(F)(F)F)CC1	TRPC6 act 11.6 | HEK293 MPD ctr-2 inactive | HEK293 MPD ctr 2-2 inactive | TRPC4 ctr mod 18.0% | TRPC4/MOR inh 2 inactive | TRPC6 act conf 133.5%
COc1cc(/C=C2/S/C(=N/S(=O)(=O)c3ccccc3)NC2=O)c([N+](=O)[O-])cc1OC	none
Cc1nc(-c2ccc(-n3nncc3-c3ccco3)cc2)cs1	none
CSc1nsc(SCC(=O)Nc2ccccc2)n1	none
COc1ccc(-n2c(-c3ccccc3)c[n+]3c2CCC3)cc1	TRPC6 inhibitor -5.4 | HEK293 MPD ctr-2 -104% | HEK293 MPD ctr 2-2 inactive | TRPC4 ctr mod -18% | TRPC4/MOR inh 2 inactive | TRPC6 block conf 40% | TRPC6 act conf inactive
Cc1nn(CC(=O)O)c(C)c1Cl	TRPC6 inhibitor -11 | HEK293 MPD ctr-2 inactive | HEK293 MPD ctr 2-2 inactive | TRPC4 ctr mod inactive | TRPC4/MOR inh 2 inactive | TRPC6 block conf inactive | TRPC6 act conf inactive
O=C(NCc1ccc(Cl)cc1)c1n[nH]c([N+](=O)[O-])c1Cl	none
Cc1cc(N2CCN(C)CC2)ccc1NC(=O)c1ccc(-c2ccc(Cl)cc2)o1	TRPC4 agonist 50, TRPC6 inhibitor -9 | TRPC4 sel inh 2 16% | TRPC4 spec 2.7% | HEK293 MPD ctr 2-1 inactive | HEK293 MPD ctr-1 -334% | TRPC6 block conf 67% | TRPC6 act conf inactive
Cc1ccc(-c2c(C(=O)O)c3ccccc3[nH]c2=O)cc1	none
COc1ccc(CN2CCNC(=O)C2CC(=O)NCc2csc(C)n2)c(F)c1 (centres undefined)	none
CCCCCOC(=O)c1ccc(NC(=O)c2ccco2)cc1	TRPC6 inhibitor -13 | TRPC4 sel inh 2 inactive | TRPC4 spec inactive | HEK293 MPD ctr 2-1 inactive | HEK293 MPD ctr-1 inactive | TRPC6 block conf inactive | TRPC6 act conf inactive
COc1ccc(S(=O)(=O)N2CCC(C(=O)Nc3ccc(S(=O)(=O)N4CCCC4)cc3)CC2)cc1OC	TRPC6 inhibitor -5.4 | HEK293 MPD ctr-2 inactive | HEK293 MPD ctr 2-2 inactive | TRPC4 ctr mod inactive | TRPC4/MOR inh 2 inactive | TRPC6 block conf inactive | TRPC6 act conf inactive
